High-throughput results: PubChem BioAssay, Johns Hopkins Ion Channel Center
MrgX1 PAM: human MrgX1 positive allosteric modulation, primary screen; MrgX1-HEK293, Fluo-4 calcium flux, FDSS; active compounds read high; B-score at 10 µM; Q96LB2; AID 588675; 310,000 compounds, 0.63% hits;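 active means plate-corrected calcium response at least 3 library SD above typical, normal starting fluorescence, not activating the receptor alone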;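 further: compound read alongside a low EC10 to EC30 dose of BAM8-22 agonist; peak minus trough fluorescence over baseline measured at the second addition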
Target sequence (Q96LB2 whole entry, looked up): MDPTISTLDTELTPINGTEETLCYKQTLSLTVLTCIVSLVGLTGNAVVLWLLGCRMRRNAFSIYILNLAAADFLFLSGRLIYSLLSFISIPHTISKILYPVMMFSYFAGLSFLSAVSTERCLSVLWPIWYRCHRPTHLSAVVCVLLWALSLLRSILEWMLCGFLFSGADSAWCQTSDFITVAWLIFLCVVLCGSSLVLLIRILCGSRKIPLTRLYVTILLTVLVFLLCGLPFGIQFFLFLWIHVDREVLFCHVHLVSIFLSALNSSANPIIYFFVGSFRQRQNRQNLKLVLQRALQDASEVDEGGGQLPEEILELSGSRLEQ
MrgX1 antagonist: antagonists of human MrgX1 receptor; 310,000 compounds, 1.3% hits; MRGX1-HEK293 calcium flux, Fluo-4, BAM8-22 antagonism; active compounds read low; Q96LB2; B-score at 10 µM;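 active means calcium-response B-score plate-corrected more than 3 library SD below zero, starting fluorescence within 5 deviations, no agonist response on first addition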;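 further: peak minus trough fluorescence over baseline after final BAM8-22 challenge near maximal dose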
RGS4 block: human RGS4 inhibition. HEK293 M3R/RGS4 inducible, Fluo-4 calcium flux; active compounds read high; triggered by carbachol at its EC20. B-score at 10 µM. 310,000 compounds, 0.45% hits. AID 463165;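 active means B-score, a plate-corrected calcium signal, over three deviations above library mean, with baseline fluorescence within five deviations of library mean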;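 further: RGS4 expression induced by doxycycline in cells with stable M3 receptor; B-score is computed from the integrated fluorescence ratio over baseline after carbachol; higher B-score means a larger calcium signal and so more RGS4 inhibition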
Target sequence (P49798 whole entry, looked up): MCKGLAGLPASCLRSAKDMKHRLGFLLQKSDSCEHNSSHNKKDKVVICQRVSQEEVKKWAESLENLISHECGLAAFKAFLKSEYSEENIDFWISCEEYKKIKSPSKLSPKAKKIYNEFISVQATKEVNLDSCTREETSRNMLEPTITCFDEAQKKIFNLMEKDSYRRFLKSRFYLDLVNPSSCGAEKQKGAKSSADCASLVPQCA
RGS4 act: RGS4 potentiation or activation. HEK293 M3R/inducible RGS4, carbachol calcium flux Fluo4; active compounds read low. B-score at 10 µM. 310,000 compounds, 0.92% hits;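 active means B-score of the integrated calcium signal more than 4 SD below the library mean, with starting fluorescence not abnormally high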;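 further: negative B-score means reduced calcium response which marks RGS4 activation or potentiation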
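Material: M3R-expressing HEK293 line, RGS4 induced by doxycycline | Schedule: Overnight RGS4 induction, 30 min dye load 37 °C, 20 min compound RT | Measured by: Fluo4 fluorescence kinetic imaging of calcium | Read-out: Integrated calcium ratio converted to B score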
MrgX1 agonist: agonists of human MrgX1 receptor; Q96LB2; MrgX1-HEK293 cells, Fluo-4 calcium fluorescence, agonist mode; active compounds read high; B-score at 10 µM; 310,000 compounds, 0.44% hits; AID 588627;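 active means calcium response B-score plate-corrected fluorescence ratio at least 3 library SD, with starting fluorescence B-score inside 5 SD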
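Test system: HEK293 cells stably expressing human MrgX1 receptor; Input: fifteen thousand cells per well; Dosing: compound delivered in addition one of three; Schedule: overnight seeding, then 1 h dark dye loading; Technique: Fluo-4 NW calcium fluorescence; Measure: B-scored fluorescence response ratio; Controls: positive and negative controls per plate.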
* marks the source's active call; other numbers are inactive results. Most compounds without a hit are left out; they make up all but 3.5% or so of the library.

COC(=O)c1cnn(-c2ccccc2)c1N was read as MrgX1 PAM inactive, MrgX1 antagonist inactive, RGS4 block inactive, RGS4 act inactive and MrgX1 agonist inactive.
For COc1ccc(/C(C)=N/NC(=O)CNC(=O)/C=C\c2ccccc2)c(OC)c1 the results were MrgX1 PAM inactive, MrgX1 antagonist inactive, RGS4 block inactive, RGS4 act inactive and MrgX1 agonist inactive.
For CC(=O)c1cccc(CN(C)CC2CCCN(CCc3ccccc3C)C2)c1 (stereo not given) the results were MrgX1 PAM inactive, MrgX1 antagonist inactive, RGS4 block inactive, RGS4 act -7* and MrgX1 agonist inactive.
`O=C(Cc1ccsc1)NNC(=O)c1ccccc1Cl` gave MrgX1 PAM inactive, MrgX1 antagonist inactive, RGS4 block inactive, RGS4 act inactive and MrgX1 agonist inactive.
`CC(C)(C)C(=O)c1no[n+]([O-])c1/C(=N/O)C(C)(C)C` gave MrgX1 PAM inactive, MrgX1 antagonist inactive, RGS4 block inactive, RGS4 act inactive and MrgX1 agonist 37*.
For O=C(N/N=C/c1ccc2cccc(OCc3ccccc3)c2n1)c1ccc(Cl)cc1 the results were MrgX1 PAM inactive, MrgX1 antagonist inactive, RGS4 block inactive, RGS4 act -9.9* and MrgX1 agonist inactive.
CS(=O)Cc1cc(Sc2ccccc2)nc(-c2ccncc2)n1 (stereo not given) was read as MrgX1 PAM inactive, MrgX1 antagonist inactive, RGS4 block inactive, RGS4 act inactive and MrgX1 agonist inactive.
O=C(CCl)Nc1cccc(Oc2cnccn2)c1 was read as MrgX1 PAM inactive, MrgX1 antagonist inactive, RGS4 block inactive, RGS4 act inactive and MrgX1 agonist inactive.
Screening Cc1ccc(C(C)C)c(OCc2nn(CC(=O)c3ccc(Cl)cc3)c3[n+]2CCCCC3)c1 returned MrgX1 PAM inactive, MrgX1 antagonist inactive, RGS4 block inactive, RGS4 act -7.4* and MrgX1 agonist inactive.
`CCOC(=O)C1CCN(Cc2cccc(Oc3ccc(Cl)cc3)c2)CC1` gave MrgX1 PAM inactive, MrgX1 antagonist inactive, RGS4 block inactive, RGS4 act inactive and MrgX1 agonist inactive.
For CC1CCN(CCOc2ccc(C(=O)c3ccccc3)cc2)CC1 the results were MrgX1 PAM inactive, MrgX1 antagonist inactive, RGS4 block inactive, RGS4 act inactive and MrgX1 agonist inactive.
Screening CC1Cc2ccccc2N1S(=O)(=O)c1cccc(C(=O)NCCCO)c1 (stereo not given) returned MrgX1 PAM inactive, MrgX1 antagonist inactive, RGS4 block inactive, RGS4 act inactive and MrgX1 agonist inactive.
Screening CC(C)c1ccc(N2C=Nc3ccc(C(C)C)cc3C2)cc1 returned MrgX1 PAM inactive, MrgX1 antagonist inactive, RGS4 block inactive, RGS4 act -7.5* and MrgX1 agonist inactive.
`CNS(=O)(=O)c1cc(OC)c(OC)cc1CC(=O)OC` gave MrgX1 PAM inactive, MrgX1 antagonist inactive, RGS4 block inactive, RGS4 act inactive and MrgX1 agonist inactive.
For O=C(NCC1CCCO1)/C(=C\c1cccc([N+](=O)[O-])c1)NC(=O)c1ccccc1 (stereo not given) the results were MrgX1 PAM inactive, MrgX1 antagonist -5.7*, RGS4 block inactive, RGS4 act inactive and MrgX1 agonist inactive.
For C#CCOCCOCCOCCNc1nc(N2CCN(C(=O)CCCCCCCCCCNC(=O)Cn3cc(C[C@@H](C)O)nn3)CC2)nc(N2CCN(C(=O)CCCCCCCCCCNC(=O)[C@@H]([C@H](C)O)n3cc(C)nn3)CC2)n1 the results were MrgX1 PAM inactive, MrgX1 antagonist inactive and MrgX1 agonist inactive.
N=C1/C(=C\c2ccc(OC(=O)c3ccco3)cc2)C(=O)N=C2SC=NN12 was read as RGS4 block inactive and RGS4 act inactive.
Screening CC(/C=N/NC(=O)c1ccc2nc(C)[nH]c2c1)=C\c1ccccc1 returned MrgX1 PAM 6.7*, MrgX1 antagonist inactive, RGS4 block inactive, RGS4 act inactive and MrgX1 agonist inactive.
`Cc1nn(Cc2ccc(Cl)cc2)c(C)c1NC(=O)CSc1n[nH]c(C)c1[N+](=O)[O-]` gave MrgX1 PAM inactive, MrgX1 antagonist -4.8*, RGS4 block inactive, RGS4 act inactive and MrgX1 agonist inactive.
Screening CCc1noc(C)c1C(=O)N1CCCC(N2CCN(c3cccc(Cl)c3)CC2)C1 (stereo not given) returned MrgX1 PAM inactive, MrgX1 antagonist inactive, RGS4 block inactive, RGS4 act inactive and MrgX1 agonist inactive.
Cc1ccc(-c2cc(C(=O)Nc3ccncc3)c3ccccc3n2)cc1 was read as MrgX1 PAM inactive, MrgX1 antagonist -7.6*, RGS4 block inactive, RGS4 act inactive and MrgX1 agonist inactive.
For O=C(COc1ccc(Br)cc1)N(Cc1ccccc1)c1ccccn1 the results were MrgX1 PAM inactive, MrgX1 antagonist inactive, RGS4 block inactive, RGS4 act inactive and MrgX1 agonist inactive.
`N#C/C(C(N)=O)=c1/ccc2c(c1)N1C3=C(CCCC3)CC3CCCCC31N=2` (stereo not given) gave MrgX1 PAM inactive, MrgX1 antagonist inactive, RGS4 block inactive, RGS4 act -8.8* and MrgX1 agonist inactive.
`CCNC(=O)/C(C#N)=C/c1c(N2CCN(c3cccc(Cl)c3)CC2)nc2c(C)cccn2c1=O` gave MrgX1 PAM inactive, MrgX1 antagonist inactive, RGS4 block inactive, RGS4 act -11* and MrgX1 agonist inactive.
`CCCCC(=O)NNC(=S)NC(=O)c1ccc([N+](=O)[O-])cc1` gave MrgX1 PAM inactive, MrgX1 antagonist inactive, RGS4 block inactive, RGS4 act inactive and MrgX1 agonist inactive.
`Nc1nc(Cl)cc(Nc2ccccc2Cl)n1` gave MrgX1 PAM inactive, MrgX1 antagonist inactive, RGS4 block inactive, RGS4 act inactive and MrgX1 agonist inactive.
For Cc1ccc(S(=O)(=O)N(CC2CO2)c2cc(Cl)ccc2Cl)cc1 (stereo not given) the results were MrgX1 PAM inactive, MrgX1 antagonist inactive, RGS4 block inactive, RGS4 act inactive and MrgX1 agonist inactive.
Screening COc1cccc2sc(Nc3nc(-c4ccccn4)cs3)nc12 returned MrgX1 PAM 7.8*, MrgX1 antagonist inactive, RGS4 block inactive, RGS4 act -8.7* and MrgX1 agonist inactive.
CSc1ccc(CN(C)C(=O)C(Cc2ccccc2)NC(=O)c2ccccc2)cc1 (stereo not given) was read as MrgX1 PAM inactive, MrgX1 antagonist inactive, RGS4 block inactive, RGS4 act -7.3* and MrgX1 agonist inactive.
